Test results as given in ChEMBL document CHEMBL1144689, “Antileukemic activity of genistein, a major isoflavone present in soy products” (J Nat Prod, 2008).
The source made the active and inactive calls. The rule behind the calls is not given here.

Columns and labels:
[1] = Growth inhibition of human KG1a cells at 5 uM after 48 hrs; format: functional; conditions: KG-1a
In short: (§1)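 Human leukemic cells (RPMI-1640, 10% heat-inactivated FBS), log phase, seeded at 2 × 10^4 cells/mL. Exposed to 1, 2, 5, 10 or 20 µM (DMSO stock). Cell number counted with a Coulter particle counter at 48 h. Growth inhibition as % of untreated control. IG50 is the concentration giving 50% inhibition. Triplicate, three repeats, mean ± SEM.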

[2] = test system: L1210; test: Induction of p15CDKN2B re-expression in mouse L1210 cells at 1 to 20 uM after 24 hrs by RT-PCR; format: functional, cell-based
In short: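 Murine L1210 cells exposed to 1–20 µM for 24 h. RNA analysed by RT-PCR for p15CDKN2B, with 18S rRNA as reference. Cycle number set within the exponential phase. Products run on 2% agarose and stained with ethidium bromide. Repeated twice.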

[3] = test system: HL-60; test: Antileukemic activity against human HL60 cells after 24 hrs by clonogenic assay; format: functional; conditions: HL-60, 24 h, read-out: LC50 (the source's name)
In short: (§2)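 Log-phase cells seeded at 2 × 10^4 cells/mL in RPMI-1640 with 10% heat-inactivated FBS at 37 °C, 5% CO2, then exposed 24 h to 1–20 µM (DMSO stock). Drug washed out by centrifugation. 100 cells plated in 0.45% soft agar with 20% serum for 15 days, and colonies (>50 cells) counted. Loss of clonogenicity is relative to untreated control. Triplicates, repeated three times, mean ± SEM. LC50 read from the dose curve.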

[4] = test system: L1210; test: Growth inhibition of mouse L1210 cells at 1 uM after 24 hrs; format: functional; conditions: L1210, 24 h, read-out: GI
In short: (§3)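 For L1210 (RPMI-1640, 5% heat-inactivated FCS, 6 µM 2-mercaptoethanol), log-phase cultures at 2 × 10^4 cells/mL were given 1–20 µM for 12, 24 or 48 h. Coulter particle counter counts were expressed as % growth inhibition versus untreated control. IG50 was taken at 24 h. Triplicate, three repeats, mean ± SEM.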

[5] = test system: L1210; test: Antileukemic activity against mouse L1210 cells at 2 uM after 12 hrs by clonogenic assay; format: functional
In short: (§4)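 Murine L1210 cells cultured in RPMI-1640 with 5% heat-inactivated FCS and 6 µM 2-mercaptoethanol. Log-phase cells at 2 × 10^4 cells/mL exposed to 1–20 µM for 12, 24 or 48 h, then drug removed by centrifugation. 100 cells plated in 0.45% soft agar with 10% serum. Colonies >50 cells counted at day 7. Result as % relative to untreated control. Triplicate, three repeats, mean ± SEM.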

[6] = test system: L1210; test: Antileukemic activity against mouse L1210 cells at 1 uM after 12 hrs by clonogenic assay; format: functional; in short: as §4
[7] = test system: L1210; test: Growth inhibition of mouse L1210 cells at 5 uM after 48 hrs; format: functional; conditions: L1210, 48 h, read-out: GI; in short: as §3
[8] = test system: L1210; test: Antileukemic activity against mouse L1210 cells at 5 uM after 12 hrs by clonogenic assay; format: functional; in short: as §4
[9] = test system: L1210; test: Growth inhibition of mouse L1210 cells at 2 uM after 48 hrs; format: functional; conditions: L1210, 48 h, read-out: GI; in short: as §3
[10] = test system: L1210; test: Growth inhibition of mouse L1210 cells at 2 uM after 24 hrs; format: functional; conditions: L1210, 24 h, read-out: GI; in short: as §3
[11] = test system: L1210; test: Antileukemic activity against mouse L1210 cells at 20 uM after 12 hrs by clonogenic assay; format: functional; in short: as §4
[12] = test system: L1210; test: Antileukemic activity against mouse L1210 cells at 10 uM after 48 hrs by clonogenic assay; format: functional; in short: as §4
[13] = test system: L1210; test: Antileukemic activity against mouse L1210 cells at 5 uM after 24 hrs by clonogenic assay; format: functional; in short: as §4
[14] = test system: MOLT-3; test: Growth inhibition of human MOLT3 cells at 2 uM after 48 hrs; format: functional; conditions: MOLT-3, 48 h, read-out: GI; in short: as §1
[15] = test system: L1210; test: Growth inhibition of mouse L1210 cells at 5 uM after 24 hrs; format: functional; conditions: L1210, 24 h, read-out: GI; in short: as §3
[16] = test system: HL-60; test: Induction of p57KIP2 re-expression in human HL60 cellular RNA at 1 to 20 uM after 48 hrs by RT-PCR; format: functional, cell-based
In short: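 HL-60 cells treated 48 h with 1–20 µM. p57KIP2 transcript detected by RT-PCR against 18S rRNA reference, with cycles set in the exponential phase. Products resolved on 2% agarose with ethidium bromide staining. Repeated twice.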

[17] = test system: L1210; test: Antileukemic activity against mouse L1210 cells at 1 uM after 24 hrs by clonogenic assay; format: functional; in short: as §4
[18] = test system: L1210; test: Growth inhibition of mouse L1210 cells at 5 uM after 12 hrs; format: functional; conditions: L1210, 12 h, read-out: GI; in short: as §3
[19] = test system: L1210; test: Antileukemic activity against mouse L1210 cells at 20 uM after 48 hrs by clonogenic assay; format: functional; in short: as §4
[20] = test system: MOLT-3; test: Growth inhibition of human MOLT3 cells after 48 hrs; format: functional; in short: as §1
[21] = test system: MOLT-3; test: Antileukemic activity against human MOLT3 cells after 24 hrs by clonogenic assay; format: functional; conditions: MOLT-3, 24 h, read-out: LC50 (the source's name); in short: as §2
[22] = test system: L1210; test: Antileukemic activity against mouse L1210 cells at 20 uM after 24 hrs by clonogenic assay; format: functional; in short: as §4
[23] = test system: MOLT-3; test: Antileukemic activity against human MOLT3 cells at 1 uM after 24 hrs by clonogenic assay; format: functional
In short: (§5)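 Log-phase cells at 2 × 10^4 cells/mL in RPMI-1640 with 10% heat-inactivated FBS, 37 °C, 5% CO2. Drug (DMSO stock) at 1, 2, 5, 10 or 20 µM for 24 h, removed by centrifugation. 100 cells plated in 0.45% soft agar with 20% serum. Colonies >50 cells counted after 15 days. Loss of clonogenicity as % of untreated control. Triplicate, three repeats, mean ± SEM.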

[24] = test system: L1210; test: Growth inhibition of mouse L1210 cells at 10 uM after 48 hrs; format: functional; conditions: L1210, 48 h, read-out: GI; in short: as §3
[25] = test system: L1210; test: Growth inhibition of mouse L1210 cells at 1 uM after 48 hrs; format: functional; conditions: L1210, 48 h, read-out: GI; in short: as §3
[26] = test system: L1210; test: Growth inhibition of mouse L1210 cells at 10 uM after 24 hrs; format: functional; conditions: L1210, 24 h, read-out: GI; in short: as §3
[27] = Elimination half life in human plasma; format: ADME, organism-based
[28] = test system: HL-60; test: Growth inhibition of human HL60 cells at 5 uM after 48 hrs; format: functional; conditions: HL-60, 48 h, read-out: GI; in short: as §1
[29] = test system: L1210; test: Antileukemic activity against mouse L1210 cells at 5 uM after 48 hrs by clonogenic assay; format: functional; in short: as §4
[30] = test system: L1210; test: Growth inhibition of mouse L1210 cells at 1 uM after 12 hrs; format: functional; conditions: L1210, 12 h, read-out: GI; in short: as §3
[31] = test system: Plasma; test: Drug concentration in human plasma; format: ADME, cell-free; conditions: read-out: Drug uptake
[32] = test system: L1210; test: Growth inhibition of mouse L1210 cells at 20 uM after 24 hrs; format: functional; conditions: L1210, 24 h, read-out: GI; in short: as §3
[33] = Half life in CD2F1 mouse; format: ADME, organism-based; conditions: in vivo
[34] = test system: L1210; test: Antileukemic activity against mouse L1210 cells at 10 uM after 24 hrs by clonogenic assay; format: functional; in short: as §4
[35] = Growth inhibition of human KG1a cells after 48 hrs; format: functional, KG-1a; in short: as §1
[36] = test system: L1210; test: Antileukemic activity against mouse L1210 cells at 2 uM after 48 hrs by clonogenic assay; format: functional; in short: as §4
[37] = test system: L1210; test: Antileukemic activity against mouse L1210 cells at 1 uM after 48 hrs by clonogenic assay; format: functional; in short: as §4
[38] = test system: L1210; test: Growth inhibition of mouse L1210 cells at 20 uM after 48 hrs; format: functional; conditions: L1210, 48 h, read-out: GI; in short: as §3
[39] = test system: Raji; test: Antileukemic activity against human Raji cells at >2 uM after 24 hrs by clonogenic assay; format: functional; in short: as §5
[40] = test system: L1210; test: Growth inhibition of mouse L1210 cells at 10 uM after 12 hrs; format: functional; conditions: L1210, 12 h, read-out: GI; in short: as §3
[41] = test system: L1210; test: Antileukemic activity against mouse L1210 cells at 10 uM after 12 hrs by clonogenic assay; format: functional; in short: as §4
[42] = test system: Raji; test: Antileukemic activity against human Raji cells after 24 hrs by clonogenic assay; format: functional; conditions: read-out: LC50 (the source's name); in short: as §2
[43] = test system: Raji; test: Growth inhibition of human Raji cells at 5 uM after 48 hrs; format: functional; conditions: read-out: GI; in short: as §1
[44] = test system: Raji; test: Growth inhibition of human Raji cells after 48 hrs; format: functional; in short: as §1
[45] = test system: L1210; test: Growth inhibition of mouse L1210 cells at 20 uM after 12 hrs; format: functional; conditions: L1210, 12 h, read-out: GI; in short: as §3
[46] = test system: L1210; test: Growth inhibition of mouse L1210 cells at 2 uM after 12 hrs; format: functional; conditions: L1210, 12 h, read-out: GI; in short: as §3
[47] = test system: L1210; test: Antileukemic activity against mouse L1210 cells at 2 uM after 24 hrs by clonogenic assay; format: functional; in short: as §4
[48] = test system: L1210; test: Growth inhibition of mouse L1210 cells after 24 hrs; format: functional; in short: as §3
[49] = test system: HL-60; test: Antileukemic activity against human HL60 cells at >2 uM after 24 hrs by clonogenic assay; format: functional; in short: as §5
[50] = test system: HL-60; test: Growth inhibition of human HL60 cells after 48 hrs; format: functional; in short: as §1
[51] = test system: L1210; test: Antileukemic activity against mouse L1210 cells after 24 hrs by clonogenic assay; format: functional; conditions: L1210, 24 h, read-out: LC50 (the source's name)
In short: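 Murine L1210 grown in RPMI-1640 with 5% heat-inactivated FCS and 6 µM 2-mercaptoethanol. Log-phase cells at 2 × 10^4 cells/mL exposed to 1–20 µM for 24 h. Drug removed by centrifugation. 100 cells plated in 0.45% soft agar with 10% serum for 7 days, and colonies (>50 cells) counted. Loss is relative to untreated control. Triplicates, three experiments, mean ± SEM.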

[52] = organism: Mus musculus; test: Toxicity in mouse L1210 cells transplanted CD2F1 mouse assessed as increase in survival time at 0.5% treated with diet for 10 days; format: organism-based; conditions: in vivo, po, 240 h
In short: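 Male CD2F1 mice, 24–28 g, n = 11 per group, on a 2016 diet with or without 0.5% supplement, adapted over 10 days. Then injected i.v. with 10^4 L1210 cells (0.1 mL), passaged weekly i.p. as ascites. Diet continued. Survival checked 2–3 times daily and increase in life span calculated. Toxicity assessed by body weight loss.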

## O=c1c(-c2ccc(O)cc2)coc2cc(O)cc(O)c12 [GENISTEIN]
[1]
  inhibition at 5 µM: > 10%
[2]
  Activity: Active
[3]
  CC50: 6.3 µM
[4]
  inhibition of growth at 1 µM: 4.1%
[5]
  Activity: 14%
[6]
  Activity: 11%
[7]
  inhibition of growth at 5 µM: 55.9%
[8]
  Activity: 44%
[9]
  inhibition of growth at 2 µM: 21.9%
[10]
  inhibition of growth at 2 µM: 11.4%
[11]
  Activity: 100%
[12]
  Activity: 81.1%
[13]
  Activity: 16%
[14]
  inhibition of growth at 2 µM: > 10%
[15]
  inhibition of growth at 5 µM: 28.5%
[16]
  Activity: Active
[17]
  Activity: 6%
[18]
  inhibition of growth at 5 µM: 15.1%
[19]
  Activity: 99.7%
[20]
  IG50: 12.7 µM
[21]
  CC50: 7.5 µM
[22]
  Activity: 97%
[23]
  Activity: >10%
[24]
  inhibition of growth at 10 µM: 79.2%
[25]
  inhibition of growth at 1 µM: 13.2%
[26]
  inhibition of growth at 10 µM: 42.8%
[27]
  half-life: 15 h
[28]
  inhibition of growth at 5 µM: > 10%
[29]
  Activity: 32.9%
[30]
  inhibition of growth at 1 µM: 3.2%
[31]
  concentration: 4 µM
[32]
  inhibition of growth at 20 µM: 66.7%
[33]
  half-life: < 0.25 h
[34]
  Activity: 63%
[35]
  IG50: 23 µM
[36]
  Activity: 8.9%
[37]
  Activity: 11.9%
[38]
  inhibition of growth at 20 µM: 93.1%
[39]
  Activity: >10%
[40]
  inhibition of growth at 10 µM: 23.8%
[41]
  Activity: 94%
[42]
  CC50: 13.7 µM
[43]
  inhibition of growth at 5 µM: > 10%
[44]
  IG50: 18.6 µM
[45]
  inhibition of growth at 20 µM: 54.2%
[46]
  inhibition of growth at 2 µM: 6.2%
[47]
  Activity: 13%
[48]
  IG50: 18.5 µM
[49]
  Activity: >10%
[50]
  IG50: 18.2 µM
[51]
  CC50: 6.5 µM
[52]
  Survival: 187 h
